According to ChEMBL document CHEMBL5653631, “A Potent and Selective ULK1 Inhibitor Suppresses Autophagy and Sensitizes Cancer Cells to Nutrient Stress” (iScience, 2018):
Blank lines part the entries; values can stand above or below the compound they belong to. Calls of active or inactive are those of the source. No cut-off for these calls is given here.

How the values were obtained:
[1] = target: T1, NUAK family SNF1-like kinase 1 (Homo sapiens) (UniProt O60285); experiment: Inhibition of human recombinant NuaK1 at 500 nM in presence of ATP by radiometric assay relative to control
T1 sequence (whole entry): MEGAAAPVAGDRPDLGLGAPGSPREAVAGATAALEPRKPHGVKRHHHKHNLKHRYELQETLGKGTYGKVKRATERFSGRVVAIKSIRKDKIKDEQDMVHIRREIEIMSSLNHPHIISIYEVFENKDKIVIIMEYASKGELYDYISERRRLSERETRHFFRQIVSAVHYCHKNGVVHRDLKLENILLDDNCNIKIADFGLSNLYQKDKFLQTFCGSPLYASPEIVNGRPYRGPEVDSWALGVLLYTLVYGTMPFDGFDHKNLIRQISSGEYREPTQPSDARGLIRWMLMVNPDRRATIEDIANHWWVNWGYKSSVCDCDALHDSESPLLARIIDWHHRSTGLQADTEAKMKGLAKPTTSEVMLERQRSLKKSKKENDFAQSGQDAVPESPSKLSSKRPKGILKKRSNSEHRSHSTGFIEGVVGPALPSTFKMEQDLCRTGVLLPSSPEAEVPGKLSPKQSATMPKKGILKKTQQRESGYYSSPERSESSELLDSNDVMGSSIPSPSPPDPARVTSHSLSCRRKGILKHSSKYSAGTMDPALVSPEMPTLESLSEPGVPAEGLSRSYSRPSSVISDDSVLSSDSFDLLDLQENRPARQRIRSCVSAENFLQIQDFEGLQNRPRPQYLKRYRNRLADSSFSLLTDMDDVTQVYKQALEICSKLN

[2] = target: T2, MAPK/MAK/MRK overlapping kinase (Homo sapiens) (UniProt Q9UQ07); experiment: Inhibition of human recombinant MOK at 40 nM related to control ULK1
T2 sequence (whole entry): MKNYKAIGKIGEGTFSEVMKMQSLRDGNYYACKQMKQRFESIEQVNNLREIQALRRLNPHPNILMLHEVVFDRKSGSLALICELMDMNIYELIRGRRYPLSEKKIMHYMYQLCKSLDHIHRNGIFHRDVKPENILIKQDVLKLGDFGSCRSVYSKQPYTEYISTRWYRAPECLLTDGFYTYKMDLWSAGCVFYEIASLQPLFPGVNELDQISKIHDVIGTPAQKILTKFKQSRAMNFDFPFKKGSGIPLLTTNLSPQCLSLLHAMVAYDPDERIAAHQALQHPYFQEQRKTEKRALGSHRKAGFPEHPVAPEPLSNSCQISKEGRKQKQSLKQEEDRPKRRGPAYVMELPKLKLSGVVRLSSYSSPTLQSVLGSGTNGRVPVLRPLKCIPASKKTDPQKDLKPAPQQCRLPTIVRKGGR

U2OS = experiment: Inhibition of autophagy in human U2OS cells assessed as reduction in phagophore formation at 5 uM incubated for 2.5 hrs by Fluorescent microscopy based analysis; assay type: functional, cell-based
How it was run: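 U2OS cells treated 2.5 hr with vehicle or 100 nM AZD8055, with or without 5 μM inhibitor; fixed and immunostained for endogenous ATG12; ATG12-positive puncta (phagophores) assessed by fluorescence microscopy.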

[3] = target: T3, Ephrin type-B receptor 2 (Homo sapiens) (UniProt P29323); experiment: Inhibition of human recombinant EphB2 at 15 nM in presence of ATP by radiometric assay relative to control
T3 sequence (whole entry): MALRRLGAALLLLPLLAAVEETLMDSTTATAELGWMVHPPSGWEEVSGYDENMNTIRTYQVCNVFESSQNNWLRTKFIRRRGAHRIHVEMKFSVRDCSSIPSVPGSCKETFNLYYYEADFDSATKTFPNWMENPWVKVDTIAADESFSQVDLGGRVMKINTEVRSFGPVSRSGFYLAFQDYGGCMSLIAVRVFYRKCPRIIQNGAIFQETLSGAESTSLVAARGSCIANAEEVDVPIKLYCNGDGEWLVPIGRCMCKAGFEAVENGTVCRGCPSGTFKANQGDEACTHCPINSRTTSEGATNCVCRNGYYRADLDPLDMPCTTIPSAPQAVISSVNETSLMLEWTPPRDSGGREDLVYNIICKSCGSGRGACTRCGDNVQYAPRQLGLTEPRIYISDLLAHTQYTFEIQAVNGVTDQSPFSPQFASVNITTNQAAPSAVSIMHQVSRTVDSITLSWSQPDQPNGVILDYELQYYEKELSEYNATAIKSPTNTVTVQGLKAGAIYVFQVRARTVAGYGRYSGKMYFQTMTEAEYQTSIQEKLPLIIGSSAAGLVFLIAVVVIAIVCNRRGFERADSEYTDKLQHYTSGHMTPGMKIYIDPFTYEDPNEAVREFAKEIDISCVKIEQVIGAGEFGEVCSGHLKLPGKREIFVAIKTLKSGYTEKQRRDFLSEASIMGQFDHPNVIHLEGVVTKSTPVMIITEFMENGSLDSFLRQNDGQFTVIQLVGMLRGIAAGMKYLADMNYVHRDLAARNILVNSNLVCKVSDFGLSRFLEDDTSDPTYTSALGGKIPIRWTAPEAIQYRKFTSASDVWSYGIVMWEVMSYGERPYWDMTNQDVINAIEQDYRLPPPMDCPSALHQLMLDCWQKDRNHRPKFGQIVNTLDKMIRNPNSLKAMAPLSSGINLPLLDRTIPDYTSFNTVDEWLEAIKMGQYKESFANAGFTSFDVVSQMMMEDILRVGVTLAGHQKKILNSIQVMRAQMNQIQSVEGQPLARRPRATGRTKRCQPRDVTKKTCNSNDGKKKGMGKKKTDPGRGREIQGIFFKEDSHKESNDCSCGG

[4] = target: Serine/threonine-protein kinase PLK1 (Homo sapiens) (UniProt P53350); experiment: Inhibition of human recombinant PLK1 at 15 nM in presence of ATP by radiometric assay relative to control
Chain of Serine/threonine-protein kinase PLK1 (Homo sapiens) (P53350 whole entry): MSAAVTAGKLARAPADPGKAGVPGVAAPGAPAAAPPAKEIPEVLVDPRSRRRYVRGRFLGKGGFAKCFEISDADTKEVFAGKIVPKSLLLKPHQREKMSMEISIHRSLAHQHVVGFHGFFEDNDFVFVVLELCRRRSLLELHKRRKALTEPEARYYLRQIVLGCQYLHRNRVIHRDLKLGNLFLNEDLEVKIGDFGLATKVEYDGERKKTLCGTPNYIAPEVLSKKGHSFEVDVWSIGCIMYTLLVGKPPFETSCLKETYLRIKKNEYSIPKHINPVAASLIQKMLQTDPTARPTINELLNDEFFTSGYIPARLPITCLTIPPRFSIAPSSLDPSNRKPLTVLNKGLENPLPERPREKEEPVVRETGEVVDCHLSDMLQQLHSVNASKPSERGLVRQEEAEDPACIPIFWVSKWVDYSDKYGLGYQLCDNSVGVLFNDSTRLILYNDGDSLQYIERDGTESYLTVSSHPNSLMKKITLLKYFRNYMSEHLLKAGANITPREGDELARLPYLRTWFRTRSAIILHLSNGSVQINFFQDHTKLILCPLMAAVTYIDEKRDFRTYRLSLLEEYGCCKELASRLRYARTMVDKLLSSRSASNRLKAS

[5] = target: Serine/threonine-protein kinase MAK (Homo sapiens) (UniProt P20794); experiment: Inhibition of human recombinant MAK at 15 nM in presence of ATP by radiometric assay relative to control
Chain of Serine/threonine-protein kinase MAK (Homo sapiens) (P20794 whole entry, looked up): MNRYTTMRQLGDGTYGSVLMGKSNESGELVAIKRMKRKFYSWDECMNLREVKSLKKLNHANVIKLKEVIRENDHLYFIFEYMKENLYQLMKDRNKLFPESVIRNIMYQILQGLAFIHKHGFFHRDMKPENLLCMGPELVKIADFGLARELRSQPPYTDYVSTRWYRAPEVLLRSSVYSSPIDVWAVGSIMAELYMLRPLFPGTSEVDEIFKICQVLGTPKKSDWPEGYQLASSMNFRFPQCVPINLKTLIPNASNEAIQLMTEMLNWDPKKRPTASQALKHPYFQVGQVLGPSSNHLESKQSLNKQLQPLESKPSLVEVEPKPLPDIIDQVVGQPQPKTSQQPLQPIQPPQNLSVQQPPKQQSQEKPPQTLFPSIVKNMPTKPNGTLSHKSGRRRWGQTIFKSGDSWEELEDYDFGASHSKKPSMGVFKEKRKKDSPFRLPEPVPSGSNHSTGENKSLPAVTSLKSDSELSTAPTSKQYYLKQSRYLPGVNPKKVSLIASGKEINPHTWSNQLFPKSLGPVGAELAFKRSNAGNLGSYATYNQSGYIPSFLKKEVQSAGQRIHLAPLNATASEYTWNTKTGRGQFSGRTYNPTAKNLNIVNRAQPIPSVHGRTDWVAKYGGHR

inhibition [1]: 71%
SMILES: CNC(=O)c1ccccc1Oc1nc(Nc2cc(OC)c(OC)c(OC)c2)ncc1Br

fold change (FC) [2]: 0
SMILES: O=C(N[C@@H](C1CC1)C(F)(F)F)c1cc(-c2cnn3cc(-c4ccc(F)cc4)cnc23)cs1
inhibition (U2OS): Active

inhibition [3]: 7% | inhibition [4]: 1% | inhibition [5]: 5%
SMILES: CC(C)[C@H](NC(=O)c1cc(-c2cnn3cc(-c4ccc(OCCN5CCCCC5)cc4)cnc23)cs1)C(F)(F)F
